According to ChEMBL document CHEMBL1141063, “Ligands with dual vitamin D3-agonistic and androgen-antagonistic activities” (Bioorg Med Chem Lett, 2005):

What was measured:
[1] = biological target: T1, Androgen receptor (Homo sapiens, UniProt P10275); test: Binding affinity to androgen receptor by incubation with GST-hARLBD and [3H]testosterone
T1 sequence (P10275 whole entry): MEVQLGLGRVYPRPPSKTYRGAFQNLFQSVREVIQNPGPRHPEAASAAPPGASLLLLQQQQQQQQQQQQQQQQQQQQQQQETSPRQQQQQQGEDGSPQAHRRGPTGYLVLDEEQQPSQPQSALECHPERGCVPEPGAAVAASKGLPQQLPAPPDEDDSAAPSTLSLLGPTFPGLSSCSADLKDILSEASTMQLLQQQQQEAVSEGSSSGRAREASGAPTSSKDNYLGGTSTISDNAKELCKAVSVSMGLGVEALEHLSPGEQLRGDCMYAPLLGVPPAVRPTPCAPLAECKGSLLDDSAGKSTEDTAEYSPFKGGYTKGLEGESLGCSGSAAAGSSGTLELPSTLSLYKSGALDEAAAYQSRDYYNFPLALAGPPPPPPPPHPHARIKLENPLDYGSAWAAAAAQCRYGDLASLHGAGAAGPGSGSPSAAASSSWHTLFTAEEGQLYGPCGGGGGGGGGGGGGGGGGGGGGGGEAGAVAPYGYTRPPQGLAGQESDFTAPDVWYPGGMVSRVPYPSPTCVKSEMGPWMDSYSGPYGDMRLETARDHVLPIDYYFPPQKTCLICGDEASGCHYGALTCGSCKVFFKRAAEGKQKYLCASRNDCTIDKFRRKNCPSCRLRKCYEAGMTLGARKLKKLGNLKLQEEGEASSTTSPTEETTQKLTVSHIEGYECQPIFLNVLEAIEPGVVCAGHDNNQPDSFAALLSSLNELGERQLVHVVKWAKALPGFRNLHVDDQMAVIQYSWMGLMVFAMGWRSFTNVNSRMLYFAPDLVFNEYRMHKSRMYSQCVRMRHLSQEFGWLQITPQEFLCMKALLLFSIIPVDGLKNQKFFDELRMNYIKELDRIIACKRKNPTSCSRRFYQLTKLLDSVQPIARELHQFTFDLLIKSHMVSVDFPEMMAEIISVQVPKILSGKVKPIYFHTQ

[2] = Activity ratio of effective dose against vitamin D3 and inhibitory activity against androgen antagonistic activity; assay type: functional
Method in brief: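 Ratio of ED50 for HL-60 differentiation to IC50 for SC-3 growth inhibition. HL-60: cells in RPMI 1640 with or without compound for three days, then NBT 0.2% plus TPA 20 nM in PBS (1:1) for 20 min at 37 °C; NBT-positive cells counted among 200–300. SC-3: cells in MEM, 10% FBS, 10 nM testosterone with or without compound, three days, 37 °C, 5% CO2.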

[3] = biological target: T2, Vitamin D3 receptor (Homo sapiens) (UniProt P11473); test: Vitamin D3 agonistic activity as effective dose for HL-60 monocytic cell differentiation; assay type: functional, cell-based
T2 sequence (whole entry): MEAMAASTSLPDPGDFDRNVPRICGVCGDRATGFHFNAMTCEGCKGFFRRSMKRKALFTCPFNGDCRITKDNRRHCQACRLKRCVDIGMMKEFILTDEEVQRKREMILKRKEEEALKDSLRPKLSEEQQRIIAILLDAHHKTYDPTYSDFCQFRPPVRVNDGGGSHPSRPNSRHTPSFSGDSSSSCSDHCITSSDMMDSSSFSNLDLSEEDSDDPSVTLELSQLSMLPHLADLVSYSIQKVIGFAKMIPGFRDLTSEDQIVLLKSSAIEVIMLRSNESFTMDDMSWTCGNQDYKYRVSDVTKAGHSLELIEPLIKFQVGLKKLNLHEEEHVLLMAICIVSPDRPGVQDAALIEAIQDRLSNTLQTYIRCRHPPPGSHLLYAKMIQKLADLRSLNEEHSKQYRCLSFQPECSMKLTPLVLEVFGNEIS
Method in brief: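 HL-60 cells held in RPMI 1640 with or without test compound for three days. Cells were then mixed 1:1 (v/v) with PBS containing 0.2% NBT and 20 nM TPA and kept 20 min at 37 °C. NBT-positive cells were counted among 200–300 cells to give the ED50. Differentiation was also checked by Wright–Giemsa morphology.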

SMILES	Ki [1] [nM]	ED50 [3] [nM]	Ratio [2]
CCC(CC)(c1ccc(NCCC(C)(C)O)c(C)c1)c1ccc(NCCC(C)(C)O)c(C)c1	3380	900	0.13
CCC(CC)(c1ccc(NCC(=O)C(C)(C)C)c(C)c1)c1ccc(NCC(=O)C(C)(C)C)c(C)c1		450	0.45
CCC(CC)(c1ccc(OCC(O)CO)c(C)c1)c1ccc(OCC(O)C(C)(C)C)c(C)c1 (centres undefined)		44	2.31
CCC(CC)(c1ccc(NCC(O)C(C)(C)C)c(C)c1)c1ccc(NCC(O)C(C)(C)C)c(C)c1 (centres undefined)		1200	1.2

Further lines, with some results ahead:

Ki [1] [nM]	ED50 [3] [nM]	SMILES	Ratio [2]
1170	110	CCC(CC)(c1ccc(NCC(O)CO)c(C)c1)c1ccc(OCC(=O)C(C)(C)C)c(C)c1 (centres undefined)	14.5
	450	CCC(CC)(c1ccc(NCC(=O)C(C)(C)C)c(C)c1)c1ccc(OCC(=O)C(C)(C)C)c(C)c1	0.38
	1500	CCC(CC)(c1ccc(O)c(C)c1)c1ccc(NCC(=O)C(C)(C)C)c(C)c1	0.43
	410	CCC(CC)(c1ccc(OCC(=O)C(C)(C)C)c(C)c1)c1ccc(OCC(=O)C(C)(C)C)c(C)c1	0.22
1510	52	CCC(CC)(c1ccc(NCC(O)CO)c(C)c1)c1ccc(OCC(O)C(C)(C)C)c(C)c1 (centres undefined)	5.78
2900	370	CCC(CC)(c1ccc(NCCC(C)(C)O)c(C)c1)c1ccc(OCC(=O)C(C)(C)C)c(C)c1	0.45
